Test results published in ChEMBL document CHEMBL4261484, “Design, synthesis and anticonvulsant-analgesic activity of new N-[(phenoxy)alkyl]- and N-[(phenoxy)ethoxyethyl]aminoalkanols” (Medchemcomm, 2017).
Calls of active or inactive are those of the source.

Tests used:
Mus musculus [1] = assay: Neurotoxicity in mouse assessed as motor impairment by measuring time of escaping from chimney at 27 mg/kg, ip measured for 60 secs (reference value: 8.87 +/- 1.79 secs); format: toxicity, organism-based; conditions: in vivo, 1 min
Method in brief: (§1)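 Mice dosed ip; trained, selected animals placed in a horizontal tube 25 cm long and 2.5 cm in diameter, then tube reversed so mice must climb out backward. Read-outs: escape time (s) ± SEM and % animals losing coordination versus control. Unpaired t test.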

Mus musculus [2] = assay: Analgesic activity in mouse assessed as decrease in time of paw licking during phase 2 at 27 mg/kg, ip measured for 15 to 30 mins by formalin test relative to control; format: functional; set-up: scale not given: the % may be the effect or the level left
Method in brief: (§2)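 Formalin test in mice: 20 μL of 5% formalin injected intraplantarly into the right hind paw. Each mouse was observed alone in a glass beaker for 30 min. Time (s) spent licking or biting the injected paw was recorded at 0–5 min (acute phase) and 15–30 min (inflammatory phase).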

Mus musculus [3] = assay: Anticonvulsant activity in mouse assessed as protection against maximal electroshock-induced seizures at 100 mg/kg, ip; format: functional, organism-based
Method in brief: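 Mice dosed ip; maximal seizures induced by auricular electroshock (25 mA, 500 V, 50 Hz, 0.2 s). Endpoint: hind-limb tonic extension; animals without it scored protected. Read-out is number protected over number tested.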

[4] = Protection index, ratio of TD50 for neurotoxicity in ip dosed mouse by rotarod test to ED50 for anticonvulsant activity in mouse by maximal electroshock seizure test; format: toxicity, organism-based; conditions: in vivo, read-out: Ratio TD50/ED50
Mus musculus [5] = assay: Anticonvulsant activity in mouse assessed as protection against subcutaneous pentylenetetrazole-induced seizures at 100 mg/kg, ip measured for 30 mins post pentylenetetrazole challenge at 0.5 hrs after compound dosing relative to control; format: functional
HepG2 [6] = assay: Cytotoxicity against human HepG2 cells assessed as effect on cell viability at 10 to 250 uM after 24 hrs by neutral red assay; format: cell-based; conditions: hepg2, 24 h
Method in brief: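 HepG2 cells seeded at 5 × 10^4 per well, then after 24 h given medium with 10–250 μM for 24 h. Viability by neutral red staining, OD 570 nm. Results are % of control ± SEM, three independent experiments.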

HepG2 [7] = assay: Cytotoxicity against human HepG2 cells assessed as effect on cell viability at 10 to 250 uM after 24 hrs by MTT assay; format: cell-based; conditions: hepg2, 24 h
Method in brief: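 HepG2 cells grown in MEM with 10% FBS (37 °C, 5% CO2) and seeded at 1 × 10^4. After overnight culture, exposed to 10–250 μM for 24 h. MTT for 3 h, formazan dissolved, OD 570 nm. Viability is % of control ± SEM from three independent experiments.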

Mus musculus [8] = assay: Anticonvulsant activity in mouse assessed as current strength required to induce tonic hind-limb extension in 50% of the animals at 10 mg/kg, ip by maximal electroshock seizure threshold test (reference value: 6.05 to 8.13 mA); format: functional
Mus musculus [9] = assay: Anticonvulsant activity in mouse assessed as protection against subcutaneous pentylenetetrazole-induced seizures by measuring latency time of tonic seizures at 30 mg/kg, ip measured for 30 mins post pentylenetetrazole challenge at 0.5 hrs after compound dosing (reference value: 562.8 to 614.9 secs); format: functional
[10] = Cytotoxicity against mouse CRL-2541 cells assessed as effect on cell viability at 10 to 250 uM after 24 hrs by MTT assay; format: cell-based
Mus musculus [11] = assay: Toxicity in mouse assessed as effect on spontaneous activity at 27 mg/kg, ip measured for 30 mins by photoresistor actometer relative to control; format: organism-based; conditions: in vivo, 0.5 h
Method in brief: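 Mice dosed ip; locomotor activity by photoresistor actometers counting light-beam interruptions. Each mouse was habituated 30 min in a cage, then crossings were counted over a 30 min session. Data are mean ± SEM and % change vs control; unpaired t test.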

Mus musculus [12] = assay: Toxicity in mouse at 30 mg/kg, ip measured during maximal electroshock seizure test; format: organism-based; conditions: in vivo
Mus musculus [13] = assay: Analgesic activity in mouse assessed as time of paw licking during phase 1 at 27 mg/kg, ip measured for 5 mins by formalin test (reference value: 43.89 +/- 6.64 secs); format: functional; method in brief: as §2
Mus musculus [14] = assay: Toxicity in mouse at 100 mg/kg, ip measured during maximal electroshock seizure test; format: organism-based; conditions: in vivo
[15] = Neurotoxicity in ip dosed mouse assessed as motor impairment measured for one min by rotarod test; format: toxicity, organism-based; conditions: in vivo
Method in brief: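 Mice trained on an accelerating rotarod, then tested at least 24 h later after ip pretreatment, on a rod turning at 10 rpm. Neurotoxicity was scored as failure to stay on the rod for one minute. Read-out is mice impaired over mice tested.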

Mus musculus [16] = assay: Anticonvulsant activity in mouse assessed as protection against subcutaneous pentylenetetrazole-induced seizures by measuring latency time of tonic seizures at 100 mg/kg, ip measured for 30 mins post pentylenetetrazole challenge at 0.5 hrs after compound dosing (reference value: 562.8 to 614.9 secs); format: functional
Mus musculus [17] = assay: Toxicity in mouse at 25 mg/kg, ip measured during maximal electroshock seizure test; format: organism-based; conditions: in vivo
Mus musculus [18] = assay: Anticonvulsant activity in ip dosed mouse assessed as protection against maximal electroshock-induced seizures; format: functional
Method in brief: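 Mice were dosed ip. Maximal seizures were induced by auricular electrodes (25 mA, 500 V, 50 Hz, 0.2 s). Absence of hind-limb tonic extension counted as protection. […] Motor impairment was scored on a 10 rpm rotarod, giving TD50 the same way.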

Mus musculus [19] = assay: Neurotoxicity in mouse assessed as motor impairment by measuring loss of coordination at 27 mg/kg, ip measured for 60 secs by chimney test relative to control; format: toxicity, organism-based; conditions: in vivo, 1 min; method in brief: as §1
Mus musculus [20] = assay: Anticonvulsant activity in mouse assessed as increase in electroconvulsive threshold at 10 mg/kg, ip by maximal electroshock seizure threshold test relative to control; format: functional
Mus musculus [21] = assay: Anticonvulsant activity in mouse assessed as protection against subcutaneous pentylenetetrazole-induced seizures at 30 mg/kg, ip measured for 30 mins post pentylenetetrazole challenge at 0.5 hrs after compound dosing relative to control; format: functional

For `Cc1ccc(OCCOCCNC(C)CO)c(C)c1` (racemic), the Time (Mus musculus [1]) was 6 s, the Activity (Mus musculus [2]) was 83.41% and the Activity (Mus musculus [3]) was “Active”. The selectivity ratio [4] was 4.02, the Activity (Mus musculus [5]) was 117.23% and the Activity (HepG2 [6]) was “Non-Toxic”. The Activity (HepG2 [7]) was “Non-Toxic”, the Activity (Mus musculus [8]) was 6.76 mA and the Time (Mus musculus [9]) was 575.8 s. For the same compound, the Activity [10] was “Non-Toxic”, the Activity (Mus musculus [11]) was 68.92% and the Activity (Mus musculus [12]) was “Non-Toxic”. For the same compound, the Time (Mus musculus [13]) was 67.25 s, the Activity (Mus musculus [14]) was “Non-Toxic” and the TD50 at 1 min [15] was 109 mg/kg. The Time (Mus musculus [16]) was 1269 s, the Activity (Mus musculus [17]) was “Non-Toxic” and the ED50 (Mus musculus [18]) was 27.1 mg/kg. For the same compound, the Activity (Mus musculus [19]) was 0%, the Activity (Mus musculus [20]) was “inactive” and the Activity (Mus musculus [21]) was 2.31%.
